Assay results gathered from unrelated publications.
Lines come from different studies, so protocols differ.
Action: inhibitor
HDAC6: Protein deacetylase HDAC6 (HDAC6, Homo sapiens, UniProt Q9UBN7)
Dihydroorotate dehydrogenase, mitochondrial, putative: Dihydroorotate dehydrogenase, mitochondrial, putative (Plasmodium vivax, UniProt A5K1N1)
KCNH2: Voltage-gated inwardly rectifying potassium channel KCNH2 (KCNH2, Homo sapiens, UniProt Q12809)

Cc1cc(OS(=O)(=O)Oc2ccccc2)cc(C(=O)NO)c1 — IC50 (HDAC6; enzyme activity, fluorescence): 3830 nM
CCn1ncc2c([C@](O)(c3ccc(C(F)(F)F)c(Cl)c3)C3CC3)n(C)nc2c1=O — IC50 (Dihydroorotate dehydrogenase, mitochondrial, putative; enzyme activity, absorbance): 5 nM
Cc1cc(OS(=O)(=O)Oc2ccc(-n3ccnc3)cc2)cc(C(=O)NO)c1 — IC50 (HDAC6; enzyme activity, fluorescence): 4750 nM
COc1cc2c(cc1OC)CC(=O)N(CCCN(C)C[C@H]1Cc3cc(OC)c(OC)cc31)CC2 — IC50 (Potassium/sodium hyperpolarization-activated cyclic nucleotide-gated channel 1 (Homo sapiens, UniProt O60741); ion current): 5400 nM
CN(C)C(=O)CN1CCN(c2cnc3c(cc(C(=O)NCc4ccc(Cl)cc4)c(=O)n3CC(=O)N3CC(C)(F)C3)n2)C1=O — IC50 (KCNH2; ion current, patch clamp): > 40000 nM
CCn1cc(C)c2c(C(O)c3ccc(Cl)c(F)c3)n(C)nc2c1=O (stereo not shown) — IC50 (Dihydroorotate dehydrogenase, mitochondrial, putative; enzyme activity, absorbance): 9.8 nM
O=C(NO)c1cncc(OS(=O)(=O)Oc2ccc(C(F)(F)F)cc2)c1 — IC50 (HDAC6; enzyme activity, fluorescence): 147 nM
COc1cnc2c(cc(C(=O)NCc3ccc(Cl)cc3)c(=O)n2CC(=O)N2CC(C)(F)C2)n1 — IC50 (KCNH2; ion current, patch clamp): 2910 nM
O=C(NO)c1cccc(OS(=O)(=O)Oc2ccc(-c3cccc(C(F)(F)F)c3)cc2)c1 — IC50 (HDAC6; enzyme activity, fluorescence): 3100 nM
C=CS(=O)(=O)c1ccc(Nc2nc(OCC3CCCCC3)c3nc[nH]c3n2)cc1 — IC50 (KCNH2; ion current, patch clamp; HEK293): 5940 nM
Cc1cc(C(C)(C)C)ccc1OS(=O)(=O)Oc1cc(F)cc(C(=O)NO)c1 — IC50 (HDAC6; enzyme activity, fluorescence): 3210 nM
Cn1nc2c(=O)n(C3CC3)cnc2c1[C@](O)(c1cnc(C(F)(F)F)c(Cl)c1)C(F)(F)F — IC50 (Dihydroorotate dehydrogenase, mitochondrial, putative; enzyme activity, absorbance): 23 nM
O=C(NO)c1cccc(OS(=O)(=O)Oc2ccc3ccccc3c2)c1 — IC50 (HDAC6; enzyme activity, fluorescence): 91 nM
COc1ccc(C[C@H]2COC(=O)[C@@H]2Cc2ccc(OCC(=O)Nc3ccc(C(=O)Nc4ccccc4N)cc3)c(OC)c2)cc1OC — IC50 (HDAC6; enzyme activity): > 10000 nM
COc1ccc2c(C(=S)N(C)CC(=O)O)cccc2c1C(F)(F)F — IC50 (Aldo-keto reductase family 1 member B10 (AKR1B10, Homo sapiens, UniProt O60218); enzyme activity): 57 nM
CCOC(=O)c1nn(C)c(Cc2ccc(C(F)(F)F)nc2)c1C — IC50 (Dihydroorotate dehydrogenase, mitochondrial, putative; enzyme activity, absorbance): 88 nM
CNCCN1CCN(c2cnc3c(cc(C(=O)NCc4ccc(Cl)cc4)c(=O)n3CC(=O)N3CC(C)(F)C3)n2)C1=O — IC50 (KCNH2; ion current, patch clamp): > 40000 nM
O=c1oc(-c2cccnc2)nc2ccccc12 — IC50 (Prothrombin (F2, Homo sapiens, UniProt P00734); enzyme activity, absorbance; pH 7.4): ~970 nM
Cn1nc2c(=O)n(C3CC3)ccc2c1[C@](O)(c1cnc(C(F)(F)F)c(Cl)c1)C(F)(F)F — IC50 (Dihydroorotate dehydrogenase, mitochondrial, putative; enzyme activity, absorbance): 19 nM
